NR3A LBD binder: binders of NR3A ligand-binding domain, primary screen, biophysical, differential scanning fluorimetry, uHTS. Glutamate receptor ionotropic, NMDA 3A (GRIN3A) ligand-binding domain. NR3A LBD differential scanning fluorimetry, Tm shift; 0% = protein alone, 100% = glycine-bound protein. Tm shift relative to glycine control, % at 25 µM. actives 2.5% (n = 340,000). AID 1259313, 2017;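 active = melting temperature shift of at least 10% of the positive control shift, at one fixed dose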
EBNA-1 inhibitor: EBNA-1 DNA-binding inhibitors, primary screen, biochemical, fluorescence polarization; inhibition, % at 14.8 µM; actives 0.34% (n = 300,000); AID 1950, 2009; in the data active = inhibition above about 28%
FGF22 binding: binders of human FGF22 protein, primary screen, FGF22 synaptogenesis inhibitor project, biophysical, thermal shift, single point; recombinant FGF22 thermal shift, SYPRO orange fluorescence; percent of sucrose octasulfate shift, DMSO zero; activity (Tm shift, normalised), % at 9.99 µM; actives 1.5% (n = 340,000);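 active = mean Tm shift, scaled 0 neutral to 100 positive control, at about 1.3% or above, every replicate too, limit read from the data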
Target sequence (Q9HCT0 whole entry, looked up): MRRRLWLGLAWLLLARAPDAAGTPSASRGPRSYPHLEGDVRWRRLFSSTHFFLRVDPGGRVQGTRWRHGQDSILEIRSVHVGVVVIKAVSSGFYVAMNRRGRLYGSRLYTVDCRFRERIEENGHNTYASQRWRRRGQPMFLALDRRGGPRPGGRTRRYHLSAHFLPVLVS
FID counter: compounds displacing fluorescent DNA intercalator, primary screen, artefact control for HCV NS3 helicase inhibitor project, biochemical, FID fluorescence; DNA fluorescent intercalator displacement; inhibition, % at 7.9 µM; actives 0.17% (n = 290,000); AID 1845, 2009; in the data active = inhibition above about 37%;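 note: 0% = vehicle and 100% = reference compound; higher means more ethidium bromide displaced from hairpin DNA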
ZTA counter: blocks Epstein-Barr virus ZTA, an EBNA-1 counter-screen. inhibition, % at 11 µM. ZTA-DNA binding, fluorescence polarization. P03206. actives 0.15% (n = 320,000); in the data active = inhibition above about 33%
Target sequence (P03206 whole entry, looked up): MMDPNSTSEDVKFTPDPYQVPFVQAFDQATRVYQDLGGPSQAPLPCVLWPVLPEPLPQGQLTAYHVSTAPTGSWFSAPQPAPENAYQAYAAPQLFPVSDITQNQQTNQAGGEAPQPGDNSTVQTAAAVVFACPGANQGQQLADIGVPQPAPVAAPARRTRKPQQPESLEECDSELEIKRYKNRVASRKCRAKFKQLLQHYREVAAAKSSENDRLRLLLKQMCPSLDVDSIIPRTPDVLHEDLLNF
HCV NS3 hel inh: inhibitors of HCV NS3 helicase, primary screen, biochemical, Cy5 molecular beacon fluorescence. Hepatitis C virus NS3 helicase. NS3 helicase DNA unwinding. inhibition, % at 10.9 µM. actives 0.56% (n = 290,000). AID 1800, 2009;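 active = inhibition above the mean of all tested compounds plus 3 SD, set per campaign, cut at about 35% in these data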;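 note: 0% = DMSO wells and 100% = thioflavine S control wells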
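assay system = NS3 helicase fragment of HCV | buffer or medium = MOPS pH 6.5, MgCl2, DTT, Tween20, BSA | timing = 60 min unwinding reaction at 25 °C after ATP addition | signal = Cy5 beacon fluorescence read at start and 1 h | read-out basis = % inhibition of unwinding | control set = low DMSO, high thioflavine S at 110 µM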
* hit, by the source's call; / = no result given. A selection: hits, their analogues and other compounds. The true share with any hit is near 3.6%.

SMILES	NR3A LBD binder	EBNA-1 inhibitor	FGF22 binding	FID counter	ZTA counter	HCV NS3 hel inh
COCC(=O)Nc1ccc2c(c1)[C@H]1C[C@@H](CC(=O)N3CCCCC3)O[C@H](CO)[C@H]1O2	/	/	-0.3	/	/	/
O=C(O)COc1ccc(Cl)cc1C1CCCCC1	-0.2	/	43.4*	/	/	/
O=C(CN1C(=O)C2C3C=CC(C3)C2C1=O)Nc1ccc2nccnc2c1 (configuration not stated)	3.1	-11.0	0.6	3.1	-6.6	11.3
CC(=O)c1ccc(NC(=O)c2ccc(C)c(Br)c2)cc1	28.1*	4.2	0.2	1.1	4.5	-9.1
N#C/C(=C\C=C\c1ccccc1)C(=O)Nc1ccccc1	-4.9	2.9	44.2*	-1.2	-3.4	1.7
C=CCOc1cccc(CNCCCN2CCOCC2)c1	-2.6	7.6	43.5*	11.6	8.5	29.0
OC(CNCCc1ccccc1)COc1ccc(OCC(O)CNCCc2ccccc2)cc1 (configuration not stated)	-0.2	-9.2	0.0	30.4	4.5	-46.5
Cc1ccccc1NC(=O)Cc1nc(COC(=O)c2cc(Br)ccc2O)cs1	-10.8	/	0.2	/	7.0	/
Cc1ccccc1OCCC(=O)OCC(=O)N1CCN(S(=O)(=O)c2ccc(Cl)cc2)CC1	10.8*	-1.6	-0.4	/	6.7	/
O=C(N/N=C/c1ccccc1C(=O)O)c1ccccc1Br	2.1	4.7	-0.1	-14.7	1.9	23.6
c1ccc(-c2cc(NCCN3CCCCC3)c3ccccc3n2)cc1	-2.0	-7.5	-0.2	73.8*	-3.5	18.0
C[C@@H]1CCCCO[C@@H](CN(C)C(=O)CCC(F)(F)F)[C@H](C)CN([C@@H](C)CO)C(=O)c2cc(NC(=O)CCC(F)(F)F)ccc2O1	/	/	-0.4	/	/	/
CC(C)(C)c1csc(NC(=O)Nc2ccccc2)n1	-2.7	14.8	0.3	-1.3	2.3	-10.7
COc1ccc(-c2cccc(NC(=O)c3ccco3)c2)nn1	42.7*	13.4	-0.2	/	7.6	/
O=[N+]([O-])c1cccc(NC(=S)Nc2nc(-c3ccccc3Cl)cs2)c1	16.8*	-7.2	-0.2	8.7	-6.3	20.0
CCCCC1(c2ccc(F)cc2)NC(=O)N(CC(=O)Nc2ccc(N3CCOCC3)cc2)C1=O (configuration not stated)	11.6*	/	0.2	/	/	/
NC(=S)N/N=C/c1ccc(-c2ccc(Cl)c(Cl)c2)o1	4.1	-8.2	/	4.4	12.3	34.2
COc1cccc(NC(=O)C(Sc2nnc(Nc3ccccc3C)s2)c2ccccc2)c1 (configuration not stated)	11.2*	18.1	0.1	-14.8	5.0	-32.5
C[C@H](CO)N1C[C@H](C)[C@@H](CN(C)Cc2ccccc2)Oc2ncc(Br)cc2C1=O	/	/	-0.3	/	/	/
C[C@H](CO)N1C[C@H](C)[C@@H](CN(C)S(=O)(=O)c2cn(C)cn2)Oc2c(cccc2N(C)C)C1=O	/	/	0.1	/	/	/
Cc1ccc(-n2nc3ccc(NC(=O)/C=C/c4ccco4)cc3n2)cc1	23.8*	-1.6	0.3	-11.5	1.9	25.5
CCC(=O)NC[C@@H]1[C@@H](c2ccccc2)[C@@H](CO)N1C(=O)C1CC1	/	/	0.5	/	/	/
C[C@H](CO)N1C[C@H](C)[C@@H](CN(C)C)Oc2cc(-c3ccc(F)cc3)ccc2S1(=O)=O	/	/	0.2	/	/	/
C[C@H]1CN([C@@H](C)CO)C(=O)c2cc(C3=CCCCC3)cnc2O[C@H]1CN(C)C(=O)NC1CCCC1	/	/	-0.1	/	/	/
COCC(=O)Nc1ccc2c(c1)C(=O)N(C)C[C@H](OC)[C@H](C)CN(Cc1ccccc1F)[C@H](C)CO2	/	/	0.2	/	/	/
SMILES	NR3A LBD binder	EBNA-1 inhibitor	FGF22 binding	FID counter	ZTA counter	HCV NS3 hel inh
COc1ccc(CCNC(=O)COc2cccc3c2OC(C)(C)C3)cc1OC	1.3	-3.9	-0.3	/	-15.6	/
CCOC(=O)C1=NN(C(C)=O)C2(CC(=O)N(c3ccc(C)c(C)c3)C2=O)C1 (configuration not stated)	0.9	0.9	/	-10.6	12.8	7.8
CN(C)CCCN(C(=O)c1ccc2c(c1)CCCC2)c1nc2ccc(Cl)cc2s1	11.0*	-9.2	-1.0	6.6	-14.6	-73.6
COc1ccc(NC(=O)c2cccc3ccccc23)cc1	21.8*	-4.2	-0.3	-3.5	-7.6	10.6
Cc1ccc(OCCC(=O)OCC(=O)N2CCN(S(=O)(=O)c3ccc(Cl)cc3)CC2)cc1	/	-1.3	-0.1	/	-8.1	/
O=C(N/N=C/c1ccccc1)c1[nH]c2ccc(Br)cc2c1-c1ccccc1	26.6*	-1.1	0.2	-2.3	7.3	-0.9
CS(=O)(=O)c1ccc(C(=O)Nc2nc(-c3ccco3)c(-c3ccco3)s2)cc1	19.3*	/	-0.2	/	/	/
CCc1ccc(-c2csc3[n+]2CCN3C(C)=O)cc1	/	6.2	0.2	-11.0	-5.3	-10.3
Cc1ccc(C(=O)Nc2ccc(C(=O)/C=C/c3cccs3)cc2)cc1	14.7*	16.6	/	1.0	-2.9	0.5
COc1ccc(/C=C/C(=O)c2ccc(O)cc2)cc1	11.0*	4.0	1.5*	-5.1	1.4	5.7
COC(=O)c1cc(NC(=O)CC2SC(=Nc3ccccc3)N(CCc3c[nH]c4ccccc34)C2=O)cc(C(=O)OC)c1 (configuration not stated)	22.7*	24.4	/	-4.4	3.7	10.3
Cc1ccc(NC(=O)CN2C(=O)N/C(=C/c3cc(C)n(-c4ccc(C(=O)O)cc4)c3C)C2=O)cc1	-0.8	/	1.2	-21.8	/	7.0
CC(/C=C/c1cccc([N+](=O)[O-])c1)=N/NC(=O)c1cccnc1	-0.4	-5.0	0.2	-4.9	-4.5	4.5
O=C(c1ccccc1)c1ccc[nH]1	-4.0	/	43.0*	/	/	/
Cc1cccc(NS(=O)(=O)c2ccc3c(c2)Cc2cc(S(=O)(=O)Nc4cccc(C)c4C)ccc2-3)c1C	13.1*	16.0	0.4	-3.3	6.5	-3.2
N/C(=N\OC(=O)c1cccc2ccccc12)c1ccc(Br)cc1	26.1*	-4.0	44.0*	1.8	-23.6	-0.2

From PubChem
